Calls of active or inactive are those of the source.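 How the source made its calls: active means labelling ratio, compound over solvent, at most 0.5 for PAFAH2 while all off-target serine hydrolases stay above 0.5; inactive means the rest.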
Legend:
Assay in all cases: proteome-wide serine hydrolase selectivity in cells, late-stage follow-up, selectivity assay for PAFAH2 inhibitor project, LC-MS, SILAC, BW5147 murine T cells (AID 504519)
PARL = settings: SILAC ABPP LC-MS/MS ratio, active compounds read low
Summary of the method: (§1)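 Material: murine T-cell hybridoma line derived from BW5147, SILAC-labeled (light or heavy). Buffer or medium: SILAC RPMI, light or heavy. Doses: compound (light cells) versus DMSO (heavy cells). Technique: MudPIT LC/LC-MS/MS after biotin enrichment. Evaluation: Per-protein light/heavy peptide intensity ratio, 1 meaning no inhibition. Controls: heavy DMSO-treated cells as reference.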

SERHL = settings: SILAC ABPP LC-MS/MS ratio, active compounds read low
Summary of the method: as §1

ACOT1 = settings: SILAC ABPP LC-MS/MS ratio, active compounds read low
Summary of the method: as §1

DPP9 = settings: SILAC ABPP LC-MS/MS ratio, active compounds read low
Summary of the method: as §1

IAH1 = settings: SILAC ABPP LC-MS/MS ratio, active compounds read low
Summary of the method: as §1

DPP8 = settings: SILAC ABPP LC-MS/MS ratio, active compounds read low
Summary of the method: as §1

CTSA = settings: SILAC ABPP LC-MS/MS ratio, active compounds read low
Summary of the method: as §1

BAT5 = settings: SILAC ABPP LC-MS/MS ratio, active compounds read low
Summary of the method: as §1

LIPA = settings: SILAC ABPP LC-MS/MS ratio, active compounds read low
Summary of the method: as §1

ABHD6 = settings: SILAC ABPP LC-MS/MS ratio, active compounds read low
Summary of the method: as §1

ACOT7 = settings: SILAC ABPP LC-MS/MS ratio, active compounds read low
Summary of the method: as §1

DPP4 = settings: SILAC ABPP LC-MS/MS ratio, active compounds read low
Summary of the method: as §1

LYPLA2 = settings: SILAC ABPP LC-MS/MS ratio, active compounds read low
Summary of the method: as §1

FAM108C = settings: SILAC ABPP LC-MS/MS ratio, active compounds read low
Summary of the method: as §1

FAM108B1 = settings: SILAC ABPP LC-MS/MS ratio, active compounds read low
Summary of the method: as §1

ACOT2 = settings: SILAC ABPP LC-MS/MS ratio, active compounds read low
Summary of the method: as §1

ABHD10 = settings: SILAC ABPP LC-MS/MS ratio, active compounds read low
Summary of the method: as §1

PRCP = settings: SILAC ABPP LC-MS/MS ratio, active compounds read low
Summary of the method: as §1

LYPLA3 = settings: SILAC ABPP LC-MS/MS ratio, active compounds read low
Summary of the method: as §1

AADACL1 = settings: SILAC ABPP LC-MS/MS ratio, active compounds read low
Summary of the method: as §1

PREPL = settings: SILAC ABPP LC-MS/MS ratio, active compounds read low
Summary of the method: as §1

ABHD12 = settings: SILAC ABPP LC-MS/MS ratio, active compounds read low
Summary of the method: as §1

PAFAH1B3 = settings: SILAC ABPP LC-MS/MS ratio, active compounds read low
Summary of the method: as §1

FAAH = settings: SILAC ABPP LC-MS/MS ratio, active compounds read low
Summary of the method: as §1

PNPLA6 = settings: SILAC ABPP LC-MS/MS ratio, active compounds read low
Summary of the method: as §1

DPP7 = settings: SILAC ABPP LC-MS/MS ratio, active compounds read low
Summary of the method: as §1

LACTB = settings: SILAC ABPP LC-MS/MS ratio, active compounds read low
Summary of the method: as §1

SIAE = settings: SILAC ABPP LC-MS/MS ratio, active compounds read low
Summary of the method: as §1

DDHD1 = settings: SILAC ABPP LC-MS/MS ratio, active compounds read low
Summary of the method: as §1

[1] = molecular target: Platelet-activating factor acetylhydrolase 2, cytoplasmic (Mus musculus) (UniProt Q8VDG7); settings: SILAC ABPP LC-MS/MS ratio, PAFAH2, active compounds read low
Chain of Platelet-activating factor acetylhydrolase 2, cytoplasmic (Mus musculus) (Q8VDG7 whole entry, looked up): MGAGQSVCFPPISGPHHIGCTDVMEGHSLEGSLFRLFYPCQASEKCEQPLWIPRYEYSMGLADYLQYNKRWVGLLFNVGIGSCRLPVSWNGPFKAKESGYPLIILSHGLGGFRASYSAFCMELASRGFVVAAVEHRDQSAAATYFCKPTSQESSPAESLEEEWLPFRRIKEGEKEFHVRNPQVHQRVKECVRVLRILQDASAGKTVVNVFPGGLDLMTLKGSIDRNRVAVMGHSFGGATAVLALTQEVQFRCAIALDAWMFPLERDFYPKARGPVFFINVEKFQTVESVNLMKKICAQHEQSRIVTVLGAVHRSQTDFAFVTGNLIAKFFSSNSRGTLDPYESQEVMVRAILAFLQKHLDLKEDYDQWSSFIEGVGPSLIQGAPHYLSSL
Summary of the method: as §1

PNPLA7 = settings: SILAC ABPP LC-MS/MS ratio, active compounds read low
Summary of the method: as §1

FAM108A = settings: SILAC ABPP LC-MS/MS ratio, active compounds read low
Summary of the method: as §1

APEH = settings: SILAC ABPP LC-MS/MS ratio, active compounds read low
Summary of the method: as §1

PLA2G6 = settings: SILAC ABPP LC-MS/MS ratio, active compounds read low
Summary of the method: as §1

LYPLA1 = settings: SILAC ABPP LC-MS/MS ratio, active compounds read low
Summary of the method: as §1

ABHD11 = settings: SILAC ABPP LC-MS/MS ratio, active compounds read low
Summary of the method: as §1

ABHD13 = settings: SILAC ABPP LC-MS/MS ratio, active compounds read low
Summary of the method: as §1

PPME1 = settings: SILAC ABPP LC-MS/MS ratio, active compounds read low
Summary of the method: as §1

FASN = settings: SILAC ABPP LC-MS/MS ratio, active compounds read low
Summary of the method: as §1

PAFAH1B2 = settings: SILAC ABPP LC-MS/MS ratio, active compounds read low
Summary of the method: as §1

[2] = molecular target: Prolyl endopeptidase (Mus musculus) (UniProt Q9QUR6); settings: SILAC ABPP LC-MS/MS ratio, PREP, active compounds read low
Chain of Prolyl endopeptidase (Mus musculus) (Q9QUR6 whole entry, looked up): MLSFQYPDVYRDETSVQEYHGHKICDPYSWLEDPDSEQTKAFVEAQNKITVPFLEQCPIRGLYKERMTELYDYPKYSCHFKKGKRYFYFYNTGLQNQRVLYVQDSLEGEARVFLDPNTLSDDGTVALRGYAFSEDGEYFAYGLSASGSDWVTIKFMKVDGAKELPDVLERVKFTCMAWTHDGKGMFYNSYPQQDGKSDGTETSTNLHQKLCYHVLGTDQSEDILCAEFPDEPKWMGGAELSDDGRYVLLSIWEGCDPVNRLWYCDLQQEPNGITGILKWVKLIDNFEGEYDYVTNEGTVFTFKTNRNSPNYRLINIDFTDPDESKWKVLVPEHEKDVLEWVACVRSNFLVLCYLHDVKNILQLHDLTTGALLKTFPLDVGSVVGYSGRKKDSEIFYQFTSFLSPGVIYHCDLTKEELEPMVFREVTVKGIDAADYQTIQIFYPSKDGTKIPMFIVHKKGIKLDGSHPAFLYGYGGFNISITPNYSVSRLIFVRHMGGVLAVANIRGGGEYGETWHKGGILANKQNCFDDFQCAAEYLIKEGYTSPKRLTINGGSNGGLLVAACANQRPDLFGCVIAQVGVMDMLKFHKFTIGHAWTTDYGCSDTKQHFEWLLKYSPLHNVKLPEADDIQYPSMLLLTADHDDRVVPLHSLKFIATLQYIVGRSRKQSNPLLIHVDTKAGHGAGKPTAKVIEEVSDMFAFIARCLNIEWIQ
Summary of the method: as §1

ESD = settings: SILAC ABPP LC-MS/MS ratio, active compounds read low
Summary of the method: as §1

## O=C(N1CCCC1)n1ncc(-c2ccc(-c3ccccc3)cc2)n1
PARL
  SILAC ratio inhibitor/DMSO: 1.2 (inactive)
SERHL
  SILAC ratio inhibitor/DMSO: 1.1 (inactive)
ACOT1
  SILAC ratio inhibitor/DMSO: 1.2 (inactive)
DPP9
  SILAC ratio inhibitor/DMSO: 1.3 (inactive)
IAH1
  SILAC ratio inhibitor/DMSO: 1.2 (inactive)
DPP8
  SILAC ratio inhibitor/DMSO: 1.3 (inactive)
CTSA
  SILAC ratio inhibitor/DMSO: 1.1 (inactive)
BAT5
  SILAC ratio inhibitor/DMSO: 1.3 (inactive)
LIPA
  SILAC ratio inhibitor/DMSO: 1.6 (inactive)
ABHD6
  SILAC ratio inhibitor/DMSO: 0.59 (inactive)
ACOT7
  SILAC ratio inhibitor/DMSO: 1.2 (inactive)
DPP4
  SILAC ratio inhibitor/DMSO: 1.2 (inactive)
LYPLA2
  SILAC ratio inhibitor/DMSO: 1.4 (inactive)
FAM108C
  SILAC ratio inhibitor/DMSO: 1.3 (inactive)
FAM108B1
  SILAC ratio inhibitor/DMSO: 1.2 (inactive)
ACOT2
  SILAC ratio inhibitor/DMSO: 1.2 (inactive)
ABHD10
  SILAC ratio inhibitor/DMSO: 1.4 (inactive)
PRCP
  SILAC ratio inhibitor/DMSO: 1.4 (inactive)
LYPLA3
  SILAC ratio inhibitor/DMSO: 1.3 (inactive)
AADACL1
  SILAC ratio inhibitor/DMSO: 1.3 (inactive)
PREPL
  SILAC ratio inhibitor/DMSO: 1.3 (inactive)
ABHD12
  SILAC ratio inhibitor/DMSO: 1.3 (inactive)
PAFAH1B3
  SILAC ratio inhibitor/DMSO: 1.3 (inactive)
FAAH
  SILAC ratio inhibitor/DMSO: 1.3 (inactive)
PNPLA6
  SILAC ratio inhibitor/DMSO: 1.6 (inactive)
DPP7
  SILAC ratio inhibitor/DMSO: 1.2 (inactive)
LACTB
  SILAC ratio inhibitor/DMSO: 1.3 (inactive)
SIAE
  SILAC ratio inhibitor/DMSO: 1.3 (inactive)
DDHD1
  SILAC ratio inhibitor/DMSO: 1.4 (inactive)
[1]
  SILAC ratio inhibitor/DMSO: 0
PNPLA7
  SILAC ratio inhibitor/DMSO: 1.6 (inactive)
FAM108A
  SILAC ratio inhibitor/DMSO: 1.1 (inactive)
APEH
  SILAC ratio inhibitor/DMSO: 1 (inactive)
PLA2G6
  SILAC ratio inhibitor/DMSO: 0.91 (inactive)
LYPLA1
  SILAC ratio inhibitor/DMSO: 1.3 (inactive)
ABHD11
  SILAC ratio inhibitor/DMSO: 1.4 (inactive)
ABHD13
  SILAC ratio inhibitor/DMSO: 1.2 (inactive)
PPME1
  SILAC ratio inhibitor/DMSO: 1.2 (inactive)
FASN
  SILAC ratio inhibitor/DMSO: 1.3 (inactive)
PAFAH1B2
  SILAC ratio inhibitor/DMSO: 1.2 (inactive)
[2]
  SILAC ratio inhibitor/DMSO: 1.3 (inactive)
ESD
  SILAC ratio inhibitor/DMSO: 1 (inactive)
